According to ChEMBL document CHEMBL1275382, “Synthesis and SAR studies of chiral non-racemic dexoxadrol analogues as uncompetitive NMDA receptor antagonists” (Bioorg Med Chem, 2010):

Assays:
[1] = Binding affinity to sigma2 receptor
Method in brief: (§1)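 Radioligand competition binding with at least six test-compound concentrations, each run in triplicate. Incubations were stopped by rapid filtration through filters presoaked 2 h in 0.5% aqueous polyethylenimine, and bound radioactivity was counted by solid scintillation. IC50 came from non-linear regression and Ki from the Cheng–Prusoff equation. Values are mean ± SEM of three independent experiments.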

[2] = Binding affinity to NMDA receptor ifenprodil binding site; method in brief: as §1
[3] = molecular target: Sigma non-opioid intracellular receptor 1 (Homo sapiens, UniProt Q99720); assay: Binding affinity to sigma1 receptor; method in brief: as §1
Chain of Sigma non-opioid intracellular receptor 1 (Q99720 whole entry): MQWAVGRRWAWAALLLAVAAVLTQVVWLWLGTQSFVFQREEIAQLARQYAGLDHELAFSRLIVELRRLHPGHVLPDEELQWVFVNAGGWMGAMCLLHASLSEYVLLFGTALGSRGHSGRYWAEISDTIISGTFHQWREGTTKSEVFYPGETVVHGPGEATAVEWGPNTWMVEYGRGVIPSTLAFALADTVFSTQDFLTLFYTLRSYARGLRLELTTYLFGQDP

SMILES	Ki [1] [nM]	Ki [2] [nM]	Ki [3] [nM]
FC1(F)CCNC(C2COC(c3ccccc3)(c3ccccc3)O2)C1 (racemic)	> 1000	> 1000	> 800
FC1CCNC(C2COC(c3ccccc3)(c3ccccc3)O2)C1 (racemic)	> 1000	> 1000	> 800
OC1CCNC(C2COC(c3ccccc3)(c3ccccc3)O2)C1 (racemic)	> 1000	> 1000	> 800
O=C1CCNC(C2COC(c3ccccc3)(c3ccccc3)O2)C1 (racemic)	> 1000	> 1000	> 800
c1ccc(C2(c3ccccc3)OCC(C3CCCCN3)O2)cc1 (racemic) [DIOXADROL]	> 1000	> 1000	> 800
